From PubChem BioAssay AID1617 (Sanford-Burnham Center for Chemical Genomics, 2009)
The source made the active and inactive calls.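 Rule for the calls: active = compound at least 90% bound to plasma protein at 1 µM; inactive = the rest.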

Tested on: human plasma protein binding, RED dialysis, LC/MS/MS
Assay: human plasma protein binding, late-stage follow-up, ADME assay, biochemical, rapid equilibrium dialysis, LC/MS/MS (AID 1617)
Details: stronger effect = higher value
Outline: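 Material: Compound-spiked plasma dialysed against buffer by equilibrium dialysis. Times: 4 h dialysis, 37 °C, shaken. Read-out: percent bound, 100 minus free percentage from buffer-to-plasma concentration ratio. Compound dosing: two single doses, 1 and 10 µM final, 0.1% DMSO. Medium: Isotonic PBS pH 7.4 as dialysis buffer. Detection: LC/MS/MS of both chamber aliquots.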

plasma protein bound (at 1 µM): 27.9% (inactive)
plasma protein bound (percent bound, at 10 µM): 16.8%
SMILES: Cc1cc(OCC(=O)Nc2ncn[nH]2)ccc1Cl
